This note sets out measurements from ChEMBL document CHEMBL1140818, “Triazole derivatives as non-nucleoside inhibitors of HIV-1 reverse transcriptase--structure-activity relationships and crystallographic analysis” (Bioorg Med Chem Lett, 2008).

Each structure is given as a SMILES string.

For data set [1], the system named is Human immunodeficiency virus 1. Description: Antiviral activity against HIV1 in MT4 cells. It counts as functional, organism-based. The following applies: Human immunodeficiency virus 1, MT4. The method, boiled down: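 HIV-1 infectivity assay in MT-4 cells over 5 days, with virus-induced cell death as the read-out. EC50 is the mean of at least two independent experiments.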

Data set [2] in a line: Selectivity index, ratio of EC50 for MT4 cells to EC50 for HIV1. In kind it is cell-based. The following applies: human; for Selectivity index: mt4; for selectivity ratio: MT4 cells, read-out: Selectivity index. A digest of the protocol: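 Ratio of the cytotoxicity EC50 to the antiviral EC50, both from the 5-day MT-4 assay with virus-induced cell death as the antiviral read-out. Values are means of at least two independent experiments.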

Data set [3] is described as follows: Partition coefficient, log D of the compound. It counts as physicochemical. The note with it: octanol/water.

In data set [1], `c1ccc(CCSc2nnc(-c3ccsc3)n2Cc2ccccc2)cc1` had an EC50 greater than 100 µM. For the same molecule, the Selectivity index result in data set [2] is “Not Active”.
For `c1ccc(Cn2c(SCc3ccccn3)nnc2-c2ccsc2)cc1`, the Selectivity index result in data set [2] is on record as “Not Active”.
As to `c1ccc(Cn2c(SCc3ccncc3)nnc2-c2ccsc2)cc1`, the EC50 in data set [1] amounted to 41.5 µM. In data set [2], the selectivity ratio was found to be 1.
In the case of `Clc1ccc(CSc2nnc(-c3ccsc3)n2Cc2ccccc2)cc1`, in data set [1], the EC50 was determined as 51.1 µM. Also, the selectivity ratio in data set [2] is no more than 1.
For the molecule `c1ccc(CSc2nnc(-c3cccs3)n2-c2ccccc2)cc1`, the half-maximal effective concentration (EC50) in data set [1] was greater than 100 µM. Besides, the Selectivity index entry in data set [2] is “Not Active”.
The corresponding values for `c1ccc(CCn2c(SCc3ccccc3)nnc2-c2cccs2)cc1` are greater than 100 µM and “Not Active”.
In the case of `Clc1cccc(Cl)c1CSc1nnc(-c2cccs2)n1Cc1ccccc1`, a half-maximal response in data set [1] (EC50) required 3.45 µM. In addition, the selectivity ratio in data set [2] came to 1.7.
The molecule `Clc1ccc(CSc2nnc(-c3cccs3)n2Cc2ccccc2)cc1Cl` gave an EC50 in data set [1] of 2.4 µM. Also, the selectivity ratio in data set [2] came to 3.1.
For `Clc1ccc(Cn2c(SCc3ccccc3)nnc2-c2cccs2)cc1`, in data set [1], the EC50 was greater than 100 µM.
As for `Clc1ccc(Cn2c(SCc3ccccc3)nnc2-c2cccs2)cc1Cl`, in data set [1], the EC50 was greater than 100 µM. Also, the Selectivity index entry in data set [2] is “Not Active”.
On to `CCCCCCSc1nnc(-c2ccsc2)n1Cc1ccccc1`, for which the EC50 in data set [1] is greater than 100 µM. Further, in data set [2], the Selectivity index entry is on record as “Not Active”.
Consider `Cc1nnc(SCc2ccccc2)n1Cc1ccccc1`, for which the response in data set [1] was half-maximal at 23.5 µM (EC50). For the same molecule, the selectivity ratio in data set [2] amounted to 2.
As to `c1ccc(CSc2nnc(-c3ccco3)n2Cc2ccccc2)cc1`, a half-maximal effect in data set [1] (EC50) was put at 4.6 µM. Besides, the selectivity ratio in data set [2] was 5.2.
For `c1ccc(CSc2nnc(Cc3cccs3)n2Cc2ccccc2)cc1`, the half-maximal effective concentration (EC50) in data set [1] is greater than 100 µM. Moreover, the Selectivity index result in data set [2] is on record as “Not Active”.
`Clc1ccccc1-c1nnc(SCc2ccccc2)n1Cc1ccccc1` came in with a half-maximal effective concentration (EC50) in data set [1] of 2.85 µM. The selectivity ratio in data set [2] came to 2.9.
For the molecule `CSc1nnc(-c2cccs2)n1Cc1ccccc1`, the 50% effective concentration (EC50) in data set [1] is greater than 100 µM. In data set [2], the Selectivity index result was “Not Active”.
In turn, `CCCCCCSc1nnc(-c2cccs2)n1Cc1ccccc1` gave an EC50 in data set [1] greater than 100 µM. For the same molecule, the Selectivity index entry in data set [2] is given as “Not Active”.
For the molecule `N#Cc1ccc(CSc2nnc(-c3cccs3)n2Cc2ccccc2)cc1`, in data set [1], the EC50 worked out at 23.5 µM. In addition, in data set [2], the selectivity ratio was less than 1.
`Clc1ccccc1CSc1nnc(-c2cccs2)n1Cc1ccccc1` registered an EC50 in data set [1] of 0.44 µM. The selectivity ratio in data set [2] was determined as 35.2.
In data set [1], `N#Cc1ccc(CSc2nnc(-c3ccsc3)n2Cc2ccccc2)cc1` had an EC50 greater than 100 µM. The Selectivity index entry in data set [2] is listed as “Not Active”.
`Clc1cccc(CSc2nnc(-c3cccs3)n2Cc2ccccc2)c1Cl` had an EC50 in data set [1] of 0.73 µM. For the same molecule, the selectivity ratio in data set [2] came to 9.1.
`Clc1ccccc1CSc1nnc(-c2ccsc2)n1Cc1ccccc1` yielded a concentration for a half-maximal effect (EC50) in data set [1] of 0.131 µM. In addition, in data set [2], the selectivity ratio amounted to 62.
The corresponding values for `Clc1ccc(CSc2nnc(-c3ccsc3)n2Cc2ccccc2)c(Cl)c1` are 3.3 µM and 2.9.
Turning to `Clc1ccc(Cl)c(CSc2nnc(-c3ccsc3)n2Cc2ccccc2)c1`, in data set [1], the concentration giving a half-maximal response (EC50) was 8.95 µM. In data set [2], the selectivity ratio is 1.6.
Take `c1ccc(CCSc2nnc(-c3cccs3)n2Cc2ccccc2)cc1`: the EC50 in data set [1] turned out to be 28.5 µM. Also, in data set [2], the selectivity ratio is no more than 1.
The corresponding values for `c1ccc(Cn2c(SCc3cccnc3)nnc2-c2cccs2)cc1` are 8.3 µM and 6.
The molecule `Clc1cccc(Cl)c1CSc1nnc(-c2ccsc2)n1Cc1ccccc1` registered an EC50 in data set [1] greater than 100 µM. In addition, the Selectivity index entry in data set [2] was “Not Active”.
As to `c1ccc(Cn2c(SCc3ccc4ccccc4c3)nnc2-c2ccsc2)cc1`, the concentration giving a half-maximal response (EC50) in data set [1] is 0.58 µM. The selectivity ratio in data set [2] was 11.1.
Take `Cn1c(SCc2ccccc2)nnc1-c1cccs1`: the 50% effective concentration (EC50) in data set [1] was greater than 100 µM. The Selectivity index entry in data set [2] was “Not Active”.
In data set [1], `c1ccc(Cn2c(SCc3ccncc3)nnc2-c2cccs2)cc1` yielded an EC50 of 4.8 µM. Also, the selectivity ratio in data set [2] amounted to 15.
The corresponding values for `COc1ccc(CSc2nnc(-c3cccs3)n2Cc2ccccc2)cc1` are 3 µM and 3.8.
Molecule `c1ccc(CSc2nnc(-c3cccs3)n2Cc2ccccc2)cc1` gave an EC50 in data set [1] of 3.7 µM. Moreover, in data set [3], the logD worked out at 3.5. In addition, in data set [2], the selectivity ratio worked out at 8.
In turn, `Clc1cccc(CSc2nnc(-c3ccsc3)n2Cc2ccccc2)c1` gave an EC50 in data set [1] of 1.6 µM. In addition, the selectivity ratio in data set [2] came out at 6.3.
In the case of `COc1ccc(Cn2c(SCc3ccccc3)nnc2-c2cccs2)cc1`, in data set [1], the concentration giving a half-maximal response (EC50) was greater than 100 µM. Also, the Selectivity index result in data set [2] is “Not Active”.
The molecule `c1ccc(Cn2c(SCc3ccccn3)nnc2-c2cccs2)cc1` displayed an EC50 in data set [1] of 8.3 µM. For the same molecule, the selectivity ratio in data set [2] amounted to 5.
In turn, `Clc1ccc(CSc2nnc(-c3cccs3)n2Cc2ccccc2)cc1` returned an EC50 in data set [1] of 2 µM. In data set [2], the selectivity ratio was found to be 5.7.
In turn, `c1ccc(CSc2nnc(-c3cc4ccccc4s3)n2Cc2ccccc2)cc1` yielded a 50% effective concentration (EC50) in data set [1] greater than 100 µM. In data set [2], the Selectivity index entry is “Not Active”.
As to `Clc1ccc(Cl)c(CSc2nnc(-c3cccs3)n2Cc2ccccc2)c1`, the 50% effective concentration (EC50) in data set [1] is 1 µM. Moreover, the selectivity ratio in data set [2] is 7.9.
Molecule `c1ccc(Cn2c(SCc3ccc4ccccc4c3)nnc2-c2cccs2)cc1` showed a concentration giving a half-maximal response (EC50) in data set [1] of 1.7 µM. Further, the selectivity ratio in data set [2] worked out at 5.9.
In data set [1], `c1ccc(Cn2c(SCc3cccnc3)nnc2-c2ccsc2)cc1` displayed an EC50 of 23 µM. The selectivity ratio in data set [2] worked out at 2.
The molecule `Clc1cccc(CSc2nnc(-c3cccs3)n2Cc2ccccc2)c1` yielded an EC50 in data set [1] of 1.7 µM. For the same molecule, the selectivity ratio in data set [2] is 5.3.
The corresponding values for `COc1ccc(CSc2nnc(-c3ccsc3)n2Cc2ccccc2)cc1` are 5.8 µM and 1.
As to `Clc1ccc(CSc2nnc(-c3cccs3)n2Cc2ccccc2)c(Cl)c1`, the concentration for a half-maximal effect (EC50) in data set [1] worked out at 1.1 µM. In addition, in data set [2], the selectivity ratio was 7.7.
As to `CSc1nnc(-c2ccsc2)n1Cc1ccccc1`, in data set [1], the EC50 was greater than 100 µM. Also, the Selectivity index result in data set [2] is recorded as “Not Active”.
With `c1ccc(CSc2nnc(-c3ccsc3)n2Cc2ccccc2)cc1`, the concentration for a half-maximal effect (EC50) in data set [1] was determined as 9.2 µM. The selectivity ratio in data set [2] turned out to be 2.
`Clc1ccc(CSc2nnc(-c3ccsc3)n2Cc2ccccc2)cc1Cl` registered an EC50 in data set [1] of 4.7 µM. In addition, the selectivity ratio in data set [2] came to 1.2.
In the case of `c1ccc(CSc2nnc(-c3ccccc3)n2Cc2ccccc2)cc1`, the response in data set [1] was half-maximal at 10.5 µM (EC50). In addition, the selectivity ratio in data set [2] stood at 1.1.
Molecule `Clc1cccc(CSc2nnc(-c3ccsc3)n2Cc2ccccc2)c1Cl` registered an EC50 in data set [1] of 1.3 µM. Also, in data set [2], the selectivity ratio came out at 5.
Take `O=C1Nc2ccc(Cl)cc2C(C#CC2CC2)(C(F)(F)F)O1` (single isomer, unassigned) [EFAVIRENZ]: the selectivity ratio in data set [2] was greater than 6000.

In general, EC50 refers to the concentration that produces a half-maximal response. What is called logD is the decadic logarithm of the distribution of all forms, ionised or not, between an organic phase and buffer at a given pH.
